GPR7 antagonist: antagonists of human GPR7 (neuropeptides B/W receptor 1) | GPR7-expressing cells, fluorescence antagonist assay | inhibition, % at 4.4 µM | 290,000 compounds, 1.1% hits; in the data active = inhibition above about 16%, passing the limit was not always enough;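 also: cells stimulated with the agonist NPW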
Target sequence (P48145 whole entry, looked up): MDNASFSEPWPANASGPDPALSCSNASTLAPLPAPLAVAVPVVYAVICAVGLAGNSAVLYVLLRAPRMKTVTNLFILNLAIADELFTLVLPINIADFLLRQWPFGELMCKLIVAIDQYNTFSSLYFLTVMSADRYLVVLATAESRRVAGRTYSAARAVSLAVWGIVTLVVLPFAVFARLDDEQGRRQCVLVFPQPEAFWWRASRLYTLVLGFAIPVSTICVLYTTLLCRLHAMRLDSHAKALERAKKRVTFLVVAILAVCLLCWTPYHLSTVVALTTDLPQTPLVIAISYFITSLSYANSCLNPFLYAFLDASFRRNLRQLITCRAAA
CHO parental Ca: counter-screen: ATP calcium response change in parental CHO cells; parental CHO-K1, ATP-induced calcium, Fluo-8 fluorescence; 330,000 compounds, 0.63% hits; inhibition, % at 5.6 µM; AID 463079;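 active = inhibition above that plate's mean sample inhibition plus 3 SD, cut at about 26% in these data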
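Assay system – parental CHO cells · Reagent – ATP stimulus · Detection – intracellular calcium via Fluo-8 no-wash fluorescent dye · Evaluation – percent inhibition of ATP-evoked calcium rise, normalized to controls · Controls – ATP wells versus no-ATP DMSO wells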
OX1R antag-1: antagonists of human orexin 1 receptor; O43613; CHO/OX1R cells, Fluo-8 calcium fluorescence, orexin A; inhibition, % at 5 µM; 330,000 compounds, 0.43% hits; AID 434989;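 active = inhibition above its plate's threshold, mean inhibition of all tested compounds on the plate plus 3 SD, cut at about 37% in these data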
TAAR1 agonist: agonists of human TAAR1; Q96RJ0; CHO RD-HGA16 TAAR1, Fluo-8 calcium fluorescence; vehicle wells 0%, saturating PEA agonist 100%; activation, % at 3 µM; 360,000 compounds, 0.99% hits;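 active = activation above the mean activation of all test compounds in the run plus 3 SD, cut at about 38% in these data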
Target sequence (Q96RJ0 whole entry, looked up): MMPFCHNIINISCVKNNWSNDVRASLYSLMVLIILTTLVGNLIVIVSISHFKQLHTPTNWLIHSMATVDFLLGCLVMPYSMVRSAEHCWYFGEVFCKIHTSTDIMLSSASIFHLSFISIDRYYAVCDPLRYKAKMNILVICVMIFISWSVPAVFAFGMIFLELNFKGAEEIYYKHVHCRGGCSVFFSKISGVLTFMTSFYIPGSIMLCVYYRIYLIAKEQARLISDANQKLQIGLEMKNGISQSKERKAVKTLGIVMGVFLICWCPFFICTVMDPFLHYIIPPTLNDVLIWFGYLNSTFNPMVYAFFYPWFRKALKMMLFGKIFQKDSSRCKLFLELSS
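System: CHO-derived RD-HGA16 cells with stable Gα16 and human TAAR1. Times: 17-24 h plating, Fluo-8 75 min 37 °C, 30 min RT. Measured by: calcium-sensitive Fluo-8 signal, excitation 470-495, emission 515-575 nm. Read-out basis: % activation relative to PEA EC100 response. Control set: DMSO and PEA EC100. Repeats: no replicates (n 1).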
OX1R antag-2: antagonists of human orexin 1 receptor (OX1R); inhibition, % at 6.6 µM; OX1R-expressing cells, FRET antagonist read-out; O43613; AID 485270; 330,000 compounds, 1.8% hits; in the data active = inhibition mostly above about 38%, no sharp cut-off; inactive = mostly below about 40%
TAAR1 antagonist: antagonists of human TAAR1; Q96RJ0; 360,000 compounds, 1.5% hits; CHO RD-HGA16 TAAR1, Fluo-8 calcium fluorescence, antagonist; inhibition, % at 3 µM;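 active = inhibition above a per-plate cutoff, the mean inhibition of test compounds on that plate plus 3 SD, cut at about 49% in these data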
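Test system: hTAAR1-expressing CHO RD-HGA16 cells, Gα16-coupled; Probe or stimulus: EC80 β-phenethylamine stimulus; Compound dosing: single nominal final test compound concentration of 3 µM; Timing: 140 s kinetic read after compound, 140 s after agonist; Signal: Fluo-8 calcium-sensitive fluorescence; Measure: % inhibition of agonist calcium response; Controls: DMSO and EC80 PEA controls.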
TAAR1 ag confirm: human TAAR1 agonism, confirmed; CHO RD-HGA16 TAAR1, Fluo-8 calcium fluorescence; scaled: DMSO 0%, maximal phenethylamine 100%; 2,400 compounds, 82% hits; activation, % at 3 µM; shares compounds with TAAR1 agonist;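 active = activation above a cutoff set at the run's mean compound activation plus 3 SD, cut at about 39% in these data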
Ga16 ag counter: nonselective agonist in parental cells, TAAR1 agonist counter-screen | shares compounds with TAAR1 agonist | CHO-Ga16 parental, Fluo-8 calcium fluorescence; normalized to maximal ATP response, DMSO zero | activation, % at 3 µM | 2,400 compounds, 50% hits | AID 651787;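 active = activation above the run cutoff, the mean activation over all tested wells plus 3 SD, cut at about 12% in these data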
TAAR1 desens: counter-screen for human TAAR1 agonists: agonists that desensitize TAAR1; shares compounds with TAAR1 agonist; CHO RD-HGA16 hTAAR1, Fluo-8 calcium, beta-PEA response inhibition; inhibition, % at 3 µM; 2,400 compounds, 46% hits; AID 651951;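 active = inhibition above the run cutoff, the mean inhibition of all test compounds plus 3 SD, cut at about 49% in these data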;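 also: beta-PEA stimulus applied at its EC80; loss of beta-PEA calcium signal after compound pretreatment read as receptor desensitization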
Ga16 antag count: nonselective Ga16 antagonist in TAAR1 agonist counter-screen. shares compounds with TAAR1 agonist. CHO-Ga16 ATP-induced calcium, Fluo-8 fluorescence. inhibition, % at 3 µM. 2,400 compounds, 39% hits. AID 651952;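 active = inhibition above the plate's mean compound inhibition plus 3 SD, computed per plate, cut at about 22% in these data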
A number is an active result; . = inactive; / = not tested or not shown. Hits are enriched below; roughly 4.6% of the tested compounds scored in any of these assays.

SMILES	GPR7 antagonist	CHO parental Ca	OX1R antag-1	TAAR1 agonist	OX1R antag-2	TAAR1 antagonist	TAAR1 ag confirm	Ga16 ag counter	TAAR1 desens	Ga16 antag count
CC(C)(C)n1cnc2cc(NC(=O)c3ccccc3)ccc21	.	.	.	.	.	.	/	/	/	/
O=[N+]([O-])c1ccc(S(=O)(=O)NNC(=S)NCCc2ccccc2)cc1	.	.	.	52.5	.	.	56.1	.	.	.
CCOCCCNc1ccc(N2C(=O)C3CCCCC3C2=O)cc1[N+](=O)[O-] (centres undefined)	.	.	.	43.5	.	.	.	.	.	.
C=CCNCCCOc1ccc(C(C)(C)c2ccccc2)cc1	.	.	.	60.8	.	.	89.7	25.3	63.6	.
O=C(Cc1c[nH]c2ccccc12)Nc1ccccc1N1CCOCC1	.	.	.	.	.	.	/	/	/	/
Nc1c(NCCC2=CCCCC2)c(=O)[nH]c(=O)n1Cc1ccccc1	.	.	.	55.5	.	.	67.9	.	.	.
CCOc1ccccc1C(=O)N[C@H](C(=O)Nc1nc2c(s1)CCCC2)C(C)C	.	.	.	46	.	.	41	13	.	.
CC(C)NC(=S)NC(=O)c1ccc(Cl)cc1Cl	.	.	.	.	.	.	/	/	/	/
CCCc1cc(=O)n2[nH]c(SCc3ccc(Cl)cc3)nc2n1	.	.	.	.	.	.	/	/	/	/
CC1(C(=O)NS(=O)(=O)c2ccccc2)CCN1C(=O)CC1CCCC1 (centres undefined)	/	/	/	.	/	.	/	/	/	/
COc1ccccc1C(=O)NC(=S)NNC(=O)c1sc2ccccc2c1Cl	.	.	.	117.4	.	74.4	165.5	124.0	106.0	86.9
CCOc1ccccc1N1CCN(Cc2cccc(OC)c2OC)CC1	.	.	.	.	.	.	/	/	/	/
OCCN(CCCn1c(-c2ccncc2)nc2ccccc21)c1nc(CN2CCCCC2)cs1	.	.	.	.	.	.	/	/	/	/
COC(=O)C1=C(C)N(Cc2cccc(C(F)(F)F)c2)C(=NCc2ccc3c(c2)OCO3)NC1c1cccc(C(F)(F)F)c1 (centres undefined)	/	/	/	40	/	.	.	13	.	33
COc1ccccc1C(=O)NNC(=S)NC(=O)c1sc2ccccc2c1Cl	.	.	.	144.8	.	80.3	139.6	118.5	105.7	93.5
CCCn1c(/C=C/c2ccccc2)nc2ccccc21	.	.	.	.	.	.	/	/	/	/
Cc1ccsc1/C=N/NC(=O)Cn1cnc2ccccc21	.	.	.	55.7	.	.	60.9	.	.	.
O=C(COc1ccc(Cl)cc1Cl)NC(=S)N1CCCc2ccccc21	.	.	.	50.9	.	.	.	.	.	.
O=C(COC(=O)C1CC(=O)N(Cc2ccccc2)C1)Nc1ccccc1F (centres undefined)	.	.	.	.	.	.	/	/	/	/
COc1ccc(NC(=O)COC(=O)c2cc(C)oc2C)c([N+](=O)[O-])c1	/	.	.	62	.	58	.	.	.	.
CCOC(=O)[C@]12CCC=C1N(Cc1ccco1)C(=O)[C@H](CC(=O)NCCc1ccccc1OC)C2	/	/	/	62	/	.	69	.	.	.
COc1ccc([N+](=O)[O-])cc1C(=O)C(=O)c1ccccc1	.	.	.	.	.	.	/	/	/	/
Cc1ccc(N(C)c2nc(N)nc(N)c2N=O)cc1	/	/	/	59.1	/	.	53.4	64.8	.	37.1
CCc1c(Cc2ccccc2)ncn1CCc1ccccc1OC	/	/	/	51.8	/	.	74.8	.	.	.
CCCCCC(=O)NNC(=O)c1c(O)c2ccccc2n(CC)c1=O	.	.	.	48.2	.	.	.	24.1	.	.
SMILES	GPR7 antagonist	CHO parental Ca	OX1R antag-1	TAAR1 agonist	OX1R antag-2	TAAR1 antagonist	TAAR1 ag confirm	Ga16 ag counter	TAAR1 desens	Ga16 antag count
COc1cc(/C=N/NC(=O)c2ccccn2)ccc1OC(=O)c1ccc(Br)cc1	.	.	.	.	.	.	/	/	/	/
COc1ccc2c(c1)C(SCC(=O)NCCc1ccccc1)CC(C)(C)O2 (centres undefined)	.	.	.	67.8	.	61.2	72.9	.	76.2	.
Cc1ccc(Cc2c(-c3cccc(Br)c3)nc3c4ccccc4ccn23)cc1	/	/	/	.	/	.	/	/	/	/
N#Cc1nc(COc2ccccc2)oc1N1CCCC1	.	.	.	.	.	.	/	/	/	/
CC(C)(C)c1ccc(OCCCNCc2ccccc2)cc1	.	.	.	73.6	.	.	69.2	33.4	.	.
COc1ccccc1CCNC(=O)C(=O)NCC1OCCN1S(=O)(=O)c1cccs1 (centres undefined)	.	.	.	71.6	.	.	73.9	.	.	.
CSCCC(=O)N1CCC(n2nccc2NC(=O)c2ccc3c(c2)OCO3)CC1	.	.	.	.	.	.	/	/	/	/
CCCCCCCCN1C(=O)[C@@H](CC(=O)NCCc2ccccc2OC)C[C@@]2(C(=O)OC)C1=C[C@H](C(C)(C)C)O[C@@H]2C	/	/	/	75	/	.	85	.	52	.
CC(NC(=O)Cn1cc(Br)c([N+](=O)[O-])n1)c1ccccc1 (centres undefined)	.	.	.	.	.	.	/	/	/	/
CN(C)S(=O)(=O)Nc1ccccc1C(N)=O	.	.	.	.	.	.	/	/	/	/
O=c1cc(CSc2nnnn2-c2ccccc2)nc(Nc2ccc(F)cc2)[nH]1	.	.	.	66	.	.	97	.	67	26
CCCCNc1ccc2c3c(cccc13)C(=O)N(CCCC)C2=O	37.0	/	/	497.9	/	107.9	182.4	287.7	90.4	94.7
CN(CC(=O)Nc1ccccc1Cl)C(=O)CCNC(=O)Nc1ccccc1	/	.	.	/	.	/	/	.	/	.
CCOC(=O)c1sc(NC(=O)c2ccco2)c(C#N)c1C	.	.	.	.	.	.	/	/	/	/
O=Cc1ccc(-n2cccn2)cc1	.	.	.	322.9	.	64.9	.	.	.	.
O=C(O)c1ccccc1/C=N/Nc1ccc(S(=O)(=O)N2CCOCC2)cc1[N+](=O)[O-]	.	.	.	.	.	.	/	/	/	/
